The text below walks through data of the RNAGym collection of RNA variant scans (doi:10.1126/science.aae0568).

B1: tRNA (parent)
chain: GUUCCGUUGGCGUAAUGGUAACGCGUCUCCCUCCUAAGGAGAAGACUGCGGGUUCGAGUCCCGUACGGAACG

This sample holds only a part of the variants without activity.

In this data set the parent is B1. Nature of the data set: yeast fitness relative to wild type (ratio to wild type); higher = fitter; tRNA-Arg(CCU), competitive growth, 37 C, YPD. In short, it runs like this: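 Genotype frequency changes were the basis for Darwinian fitness relative to wild type. The frequencies came from 100-nucleotide paired-end sequencing of gene amplicons from the start population and each end population of pooled yeast strains with tRNA-Arg(CCU) gene variants at the native locus. Competition ran in YPD at 37°C for 24 hours in six replicates, genotypes needed ≥ 100 starting reads, and estimates < 0.5 were set to 0.5.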
As for G10C C31G U32C A36U A57U C60G, the yeast fitness was not above 0.5.

Take G10C A14U C22U C24G U35C G56C U64A: the yeast fitness is not above 0.5.

Consider G10C G51A, for which the yeast fitness worked out at 0.585.

Regarding G10C C55A, the yeast fitness came out at 0.568.

Consider G10C G68C, for which the yeast fitness stood at 0.697.

As for G10C A21C U26C C31A A42U, the yeast fitness was not above 0.5.

G10A U35A A57C: the yeast fitness is not above 0.5.

Regarding G10A U53A G58A G68U, the yeast fitness was not above 0.5.

Turning to G10C A20G U26C C46U, the yeast fitness is not above 0.5.

As for G10A U35G, the yeast fitness was not above 0.5.

On to G10A U35A, for which the yeast fitness was 0.62.

Regarding G10A U35C, the yeast fitness was determined as 0.582.

For the variant G10C C22G C29A G41A C46U A65C, the yeast fitness was not above 0.5.

As for G10C A57G, the yeast fitness came to 0.604.

Consider G10C A57U, for which the yeast fitness is 0.548.

As to G10C C22U C60U C61A G63C A65U, the yeast fitness was not above 0.5.

In the case of G10C C29A C46U C60G, the yeast fitness is not above 0.5.

As to G10C C22A U35C C60G C61U G63A, the yeast fitness is not above 0.5.

With G10C C22U C33U U35C, the yeast fitness was not above 0.5.

Turning to G10C C31A A65C A69C, the yeast fitness was not above 0.5.

Regarding G10C C29G A42U G58A G63A G67A, the yeast fitness was not above 0.5.

With G10C A20U C60G, the yeast fitness was 0.587.

G10C C34G A40G: the yeast fitness is not above 0.5.

Turning to G10C G18C A45C G56C A70C, the yeast fitness is not above 0.5.

Regarding G10C C34G U54C G67U, the yeast fitness is not above 0.5.

Regarding G10C C24U C61G C66U A69U, the yeast fitness is not above 0.5.

Take G10C A69U: the yeast fitness turned out to be 0.661.

As for G10C A15C C29G G48A, the yeast fitness was 0.643.

On to G10C U13A C31A C55U, for which the yeast fitness is not above 0.5.

Consider G10A U35G A37U U47C A70G, for which the yeast fitness is not above 0.5.

As for G10C A15C A43C, the yeast fitness was not above 0.5.

Regarding G10C G44C G51C, the yeast fitness is not above 0.5.

With G10A U28C C61U C66G, the yeast fitness is not above 0.5.

As to G10C C29U, the yeast fitness is 0.589.

Consider G10C A57G A65U, for which the yeast fitness is not above 0.5.

Take G10C C55A C61U A65C G68A: the yeast fitness is not above 0.5.

Take G10C A14U U19A C22U: the yeast fitness amounted to 0.505.

On to G10C C34G U54C A70U, for which the yeast fitness was not above 0.5.

G10C C31U U35G C62U: the yeast fitness was not above 0.5.

Consider G10C A40U, for which the yeast fitness is 0.635.

In the case of G10C G44A, the yeast fitness was found to be 0.699.

In the case of G10C C33A G48A G58A, the yeast fitness was not above 0.5.

Take G10C C33G A57G: the yeast fitness was not above 0.5.

As for G10C C29U C46A A69U, the yeast fitness was 0.59.

As for G10C G18A C66U, the yeast fitness is not above 0.5.

G10C C11G U13A A36G C55U: the yeast fitness was not above 0.5.

For the variant G10C C27G U54C C61G, the yeast fitness was not above 0.5.

Turning to G10C C31U A57C C62A, the yeast fitness was not above 0.5.

With G10C A15U A37U A45C G52C, the yeast fitness was determined as 0.606.

G10C G23A U35A A40U A42U C55G: the yeast fitness is not above 0.5.

Turning to G10C C29G G39A, the yeast fitness is not above 0.5.

For the variant G10C C11G A21U A45C G52C A57G, the yeast fitness was not above 0.5.

On to G10C C11G A45U, for which the yeast fitness is not above 0.5.

Turning to G10C C34G U59A, the yeast fitness is not above 0.5.

For G10C A40U G50A, the yeast fitness is not above 0.5.

As for G10C C29U A43G U53G G63A, the yeast fitness worked out at 0.527.

Turning to G10C A45G A65C A69C, the yeast fitness is 0.571.

For the variant G10C A70C, the yeast fitness was determined as 0.689.

On to G10C A15U A37U, for which the yeast fitness is not above 0.5.

In the case of G10C A15C C46U, the yeast fitness is not above 0.5.

Take G10C G23A G52C C62U: the yeast fitness came out at 0.55.

As for G10C A15G U35A G44A C61A U64C, the yeast fitness was not above 0.5.

Take G10C C46A A69U: the yeast fitness is 0.615.

For G10C A45U C49G C60A, the yeast fitness was not above 0.5.

With G10C G12A U28C C61G C66U, the yeast fitness is not above 0.5.

G10C C11G C24G: the yeast fitness is 0.577.

Take G10C A37U G58A: the yeast fitness was 0.608.

G10C A45U C60G C66G: the yeast fitness is not above 0.5.

As for G10C A36C A57C, the yeast fitness was not above 0.5.

As for G10C C29A A40U C55G G67C, the yeast fitness was not above 0.5.

Consider G10C C33A A45C C55U, for which the yeast fitness was not above 0.5.

Consider G10A U35G A37U U47C G56C U64C A69C, for which the yeast fitness was not above 0.5.

Consider G10C A14C A15C A43U, for which the yeast fitness was not above 0.5.

For G10C C11G C22A C30G U53A, the yeast fitness stood at 0.653.

On to G10C G12U C33U U35G, for which the yeast fitness is not above 0.5.

G10C A14U U19A C22U C66U: the yeast fitness is not above 0.5.

Regarding G10C C11U C29G A42U, the yeast fitness is not above 0.5.

For the variant G10C C29A C31U G68C, the yeast fitness was not above 0.5.

For G10C A20G C24U G38C, the yeast fitness was found to be 0.561.

For the variant G10C A45U G48A C55A, the yeast fitness is not above 0.5.

With G10C C11G C55G C62U, the yeast fitness is 0.62.

Consider G10C A15C A21C A69U, for which the yeast fitness was not above 0.5.

For G10C G12C G17U G39A C61U A69C, the yeast fitness was not above 0.5.

With G10C C49U A69C, the yeast fitness came out at 0.575.

In the case of G10A U35G A37U U47C G56C A69C, the yeast fitness was not above 0.5.

For G10C G48A U54A A69C, the yeast fitness is not above 0.5.

For the variant G10C G12C C33U U35G C49G, the yeast fitness is not above 0.5.

As to G10C G50A U59A G67U, the yeast fitness was not above 0.5.

For the variant G10C C49A C62U, the yeast fitness was not above 0.5.

For G10C C24G C46U, the yeast fitness amounted to 0.702.

As for G10C A14U C31G, the yeast fitness is not above 0.5.

In the case of G10C C11U C27G A42G C55U, the yeast fitness was 0.785.

Regarding G10C C29A A37G U64C, the yeast fitness was not above 0.5.

On to G10C C24G A70U, for which the yeast fitness was not above 0.5.

On to G10C C33G U64C, for which the yeast fitness was not above 0.5.

As for G10C A21U C22G G67C, the yeast fitness turned out to be 0.765.

Consider G10C C29U C46A, for which the yeast fitness was not above 0.5.

Consider G10C A15G U35A G44A A69U, for which the yeast fitness is not above 0.5.

Take G10C C29A G68C: the yeast fitness is not above 0.5.

As for G10C C29U C31U U54G A65U G67A, the yeast fitness is not above 0.5.

Regarding G10C A20G A21C C27A C49U U54A A70C, the yeast fitness is 0.653.

As to G10A U54A C55G, the yeast fitness is not above 0.5.

For the variant G10C A14G U28C G39A A65U, the yeast fitness is not above 0.5.

Consider G10A U32G, for which the yeast fitness is not above 0.5.

G10C G44A A70C: the yeast fitness is not above 0.5.

As for G10C A21C C27A C34A C49G A65G, the yeast fitness is not above 0.5.

For the variant G10C C27U A65C, the yeast fitness came out at 0.552.

In the case of G10C A14G C24A, the yeast fitness was not above 0.5.

For G10C C33G A36C, the yeast fitness is not above 0.5.

In the case of G10C A43G G52C C62U G63A, the yeast fitness was 0.531.

As to G10C A14G C24A A70U, the yeast fitness is not above 0.5.

For the variant G10C G48A U54A, the yeast fitness is not above 0.5.

Take G10C C55A A65C G68A: the yeast fitness is not above 0.5.

Regarding G10C A14U C29G, the yeast fitness was found to be 0.584.

As to G10C C27U C66G, the yeast fitness was not above 0.5.

As for G10C U13A A43U C61A A70C, the yeast fitness was not above 0.5.

Consider G10C C46G G51A G52A, for which the yeast fitness was not above 0.5.

With G10C C29U C49G G63C, the yeast fitness is not above 0.5.

Consider G10C C33G A36C U64A A65C, for which the yeast fitness was not above 0.5.

With G10C G12C G39A G50A A69U, the yeast fitness was not above 0.5.

Turning to G10A U35A G52C C66U, the yeast fitness is not above 0.5.

As to G10C G56A A70C, the yeast fitness worked out at 0.554.

For G10C A14U A20U C31A C55G G56C, the yeast fitness was not above 0.5.

On to G10C A40G C62G, for which the yeast fitness was not above 0.5.

With G10A U54C C61G, the yeast fitness was not above 0.5.

For G10C A21G C30A G38C C46U, the yeast fitness came out at 0.681.

With G10C G23A A45C U54C, the yeast fitness was determined as 0.58.

As for G10C C49G A65G, the yeast fitness stood at 0.55.

With G10C A37G G52A C55G G58A, the yeast fitness was not above 0.5.

Take G10C C30U C31A: the yeast fitness was not above 0.5.

G10C C29G A70C: the yeast fitness is not above 0.5.

For G10C A14U U19A C22U C60U G68C, the yeast fitness was not above 0.5.

In the case of G10C G12A C33G U47G, the yeast fitness is not above 0.5.

For the variant G10A U26A G63A C66U, the yeast fitness was not above 0.5.

On to G10C G23C C33G C46A C66A, for which the yeast fitness is not above 0.5.

With G10C C11U C49A, the yeast fitness turned out to be 0.562.

In the case of G10C A21G G23A, the yeast fitness is not above 0.5.

Turning to G10C G48A, the yeast fitness was 0.851.

Take G10A U32C G63A: the yeast fitness is not above 0.5.

On to G10C C34A A40G, for which the yeast fitness stood at 0.631.

Take G10C C24A G52A: the yeast fitness was not above 0.5.

On to G10C C22A C24G A65U, for which the yeast fitness is not above 0.5.

Regarding G10C C30G U59G C66A, the yeast fitness was not above 0.5.

With G10A U47A, the yeast fitness was 0.815.

On to G10A U47C, for which the yeast fitness is 0.589.

Turning to G10C C11A, the yeast fitness worked out at 0.6.

Turning to G10C A14C A40C C60A G63A, the yeast fitness is not above 0.5.

As for G10C U13C G18C C27U C33G C55U U64A G68C A70U, the yeast fitness came out at 0.593.

Regarding G10C C30G, the yeast fitness is 0.507.

For the variant G10C C30A, the yeast fitness was 0.815.

Regarding G10C C30U, the yeast fitness came out at 0.733.

For the variant G10C C24A C30G A40G U47G C55U, the yeast fitness was not above 0.5.

As to G10A U32G C34A, the yeast fitness is not above 0.5.

In the case of G10C A45U U53G, the yeast fitness is not above 0.5.

Regarding G10C C34G C49U, the yeast fitness was not above 0.5.

With G10C C31U U35G, the yeast fitness is not above 0.5.

On to G10C C22U C30G A40C G50A C60G, for which the yeast fitness is not above 0.5.

G10C G12A A15G A69C: the yeast fitness was not above 0.5.

For the variant G10C A14U G67A, the yeast fitness is not above 0.5.

Regarding G10C C33A U35C G67C, the yeast fitness was found to be 0.675.

Regarding G10C C27G C61G, the yeast fitness is not above 0.5.

Turning to G10C A45C U59C, the yeast fitness was not above 0.5.

With G10C G67U, the yeast fitness worked out at 0.689.

As to G10C C27G G38C G56A, the yeast fitness stood at 0.526.

Consider G10C A15G C61A, for which the yeast fitness is not above 0.5.

Take G10C C27U A36C C61U: the yeast fitness was 0.586.

As for G10C C29A A40U C55G, the yeast fitness is not above 0.5.
